Data as given in ChEMBL document CHEMBL4834429, “Discovery of Nanomolar Melanocortin-3 Receptor (MC3R)-Selective Small Molecule Pyrrolidine Bis-Cyclic Guanidine Agonist Compounds Via a High-Throughput "Unbiased" Screening Campaign” (J Med Chem, 2021).

What was measured:
Format in all cases: functional, cell-based
[1] = biological target: Melanocyte-stimulating hormone receptor (Mus musculus) (UniProt Q01727); test: Agonist activity at mouse melanocortin receptor 1 expressed in HEK293 cells assessed as stimulation of intracellular cAMP accumulation at 10 uM incubated for 24 hrs by beta-galactosidase reporter gene assay relative to control
Outline: (§1)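 After lysis, ONPG hydrolysis was read at 405 nm and normalized to Bradford protein and maximal NDP-MSH response. Duplicates, ≥3 independent experiments; 100 μM dropped from fits where toxic.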

[2] = biological target: Melanocortin receptor 3 (Mus musculus) (UniProt P33033); test: Agonist activity at mouse melanocortin receptor 3 expressed in HEK293 cells assessed as stimulation of intracellular cAMP accumulation at 10 uM incubated for 24 hrs by beta-galactosidase reporter gene assay relative to control; outline: as §1
[3] = biological target: Melanocortin receptor 4 (Mus musculus) (UniProt P56450); test: Agonist activity at mouse melanocortin receptor 4 expressed in HEK293 cells assessed as stimulation of intracellular cAMP accumulation at 10 uM incubated for 24 hrs by beta-galactosidase reporter gene assay relative to control; outline: as §1
Melanocortin receptor 5 = Melanocortin receptor 5 (Mus musculus, UniProt P41149); test: Agonist activity at mouse melanocortin receptor 5 expressed in HEK293 cells assessed as stimulation of intracellular cAMP accumulation incubated for 24 hrs by beta-galactosidase reporter gene assay
[4] = biological target: Melanocyte-stimulating hormone receptor (Mus musculus, UniProt Q01727); test: Agonist activity at mouse melanocortin receptor 1 expressed in HEK293 cells assessed as stimulation of intracellular cAMP accumulation incubated for 24 hrs by beta-galactosidase reporter gene assay
Melanocortin receptor 3 = Melanocortin receptor 3 (Mus musculus, UniProt P33033); test: Agonist activity at mouse melanocortin receptor 3 expressed in HEK293 cells assessed as stimulation of intracellular cAMP accumulation incubated for 24 hrs by beta-galactosidase reporter gene assay
Melanocortin receptor 4 [5] = biological target: T1, Melanocortin receptor 4 (Mus musculus, UniProt P56450); test: Antagonist activity at mouse melanocortin receptor 4 expressed in HEK293 cells assessed as inhibition of NDP-MSH-induced intracellular cAMP accumulation incubated for 24 hrs by beta-galactosidase reporter gene assay; details: read-out: pA2 (converted)
Melanocortin receptor 4 [6] = biological target: T1, Melanocortin receptor 4; test: Agonist activity at mouse melanocortin receptor 4 expressed in HEK293 cells assessed as stimulation of intracellular cAMP accumulation incubated for 24 hrs by beta-galactosidase reporter gene assay; outline: as §1

Melanocortin receptor 3, sequence (P33033 whole entry): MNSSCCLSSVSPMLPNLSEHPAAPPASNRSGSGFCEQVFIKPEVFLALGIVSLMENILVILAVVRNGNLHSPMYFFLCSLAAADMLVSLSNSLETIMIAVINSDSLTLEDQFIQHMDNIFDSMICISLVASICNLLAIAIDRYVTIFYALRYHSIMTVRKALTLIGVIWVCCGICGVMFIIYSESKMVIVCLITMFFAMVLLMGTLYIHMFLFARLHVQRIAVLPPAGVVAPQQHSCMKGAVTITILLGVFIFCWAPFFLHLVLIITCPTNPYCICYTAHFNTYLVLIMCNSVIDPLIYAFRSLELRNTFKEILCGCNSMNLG
Melanocortin receptor 3 (Mus musculus), sequence (P33033 whole entry): as above
Melanocyte-stimulating hormone receptor (Mus musculus), sequence (Q01727 whole entry, looked up): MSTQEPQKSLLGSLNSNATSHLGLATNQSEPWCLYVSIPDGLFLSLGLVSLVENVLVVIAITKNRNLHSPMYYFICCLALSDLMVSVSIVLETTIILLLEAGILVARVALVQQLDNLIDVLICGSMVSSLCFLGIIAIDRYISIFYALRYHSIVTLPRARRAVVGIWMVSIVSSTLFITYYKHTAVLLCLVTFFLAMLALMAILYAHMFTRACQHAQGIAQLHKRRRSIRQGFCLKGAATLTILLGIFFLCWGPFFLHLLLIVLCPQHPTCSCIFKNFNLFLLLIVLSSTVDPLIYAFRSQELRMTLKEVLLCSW
Melanocyte-stimulating hormone receptor, sequence (Q01727 whole entry): as the sequence (Q01727 whole entry, looked up) above
Melanocortin receptor 5, sequence (P41149 whole entry): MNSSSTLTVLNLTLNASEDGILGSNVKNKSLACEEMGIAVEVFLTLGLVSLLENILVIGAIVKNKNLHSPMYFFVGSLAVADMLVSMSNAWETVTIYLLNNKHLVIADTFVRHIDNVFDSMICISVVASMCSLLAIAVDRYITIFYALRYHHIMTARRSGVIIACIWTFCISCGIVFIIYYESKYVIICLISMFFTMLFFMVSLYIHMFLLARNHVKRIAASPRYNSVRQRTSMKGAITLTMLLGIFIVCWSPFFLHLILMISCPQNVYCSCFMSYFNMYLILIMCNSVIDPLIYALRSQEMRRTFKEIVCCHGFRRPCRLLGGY
Melanocortin receptor 4 (Mus musculus), sequence (P56450 whole entry): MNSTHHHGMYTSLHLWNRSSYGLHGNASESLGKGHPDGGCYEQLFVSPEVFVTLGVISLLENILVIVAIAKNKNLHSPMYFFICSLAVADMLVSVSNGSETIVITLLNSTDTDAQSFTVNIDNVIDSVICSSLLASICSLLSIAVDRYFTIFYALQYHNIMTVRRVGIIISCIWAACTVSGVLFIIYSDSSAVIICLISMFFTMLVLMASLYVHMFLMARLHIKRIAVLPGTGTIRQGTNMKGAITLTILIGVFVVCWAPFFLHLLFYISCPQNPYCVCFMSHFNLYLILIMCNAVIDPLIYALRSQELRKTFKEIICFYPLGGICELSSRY
T1 sequence (P56450 whole entry): as above

| SMILES | Emax ([2]; filed as agonist) [%] | Emax ([3]; filed as agonist) [%] | EC50 (Melanocortin receptor 5) [nM] | EC50 [4] [nM] | EC50 (Melanocortin receptor 3) [nM] | also measured |
| --- | --- | --- | --- | --- | --- | --- |
| CCC[C@@H]1CN([C@H](CC2CCCCC2)CN2CCC[C@H]2CN2C(=N)NC[C@H]2CC(C)C)C(=N)N1CC12CC3CC(CC(C3)C1)C2 | 67 | 51 | 470 |  |  | Emax ([1]; filed as agonist): 70% |
| CC(C)[C@@H]1CNC(=N)N1C[C@@H]1CCCN1C[C@@H](Cc1ccccc1)N1C[C@@H](C(C)C)N(CC2CCC(C(C)(C)C)CC2)C1=N (stereo not given in full) | 68 |  | 600 | 29100 |  |  |
| CC(C)[C@@H]1CNC(=N)N1C[C@@H]1CCCN1C[C@@H](CC1CCCCC1)N1C[C@@H]([C@@H](C)O)N(CC2CCC(C(C)(C)C)CC2)C1=N (stereo not given in full) |  | 41 | 150 | 300 | 220 | Kb (Melanocortin receptor 4 [5]): 1260 nM |
| CC(C)[C@@H]1CNC(=N)N1C[C@@H]1CCCN1C[C@@H](CC1CCCCC1)N1C[C@@H](C(C)C)N(CC2CCC(C(C)(C)C)CC2)C1=N (stereo not given in full) |  |  | 510 | 290 | 4300 | Emax [3]: 28% |
| CC(C)CCCN1C(=N)N([C@H](Cc2ccccc2)CN2CCC[C@H]2CN2C(=N)NC[C@H]2CC(C)C)C[C@H]1C(C)C |  | 10 | 1260 |  |  |  |
| CC(C)C[C@@H]1CNC(=N)N1C[C@@H]1CCCN1C[C@@H](Cc1ccccc1)N1C[C@@H]([C@@H](C)O)N(CC23CC4CC(CC(C4)C2)C3)C1=N |  | 58 | 810 |  | 360 | Emax ([1]; filed as agonist): 41%; Kb (Melanocortin receptor 4 [5]): 1580 nM |
| CC(C)[C@@H]1CNC(=N)N1C[C@@H]1CCCN1C[C@@H](Cc1ccccc1)N1C[C@@H](C(C)C)N(CC23CC4CC(CC(C4)C2)C3)C1=N |  | 54 | 660 | 47800 | 4000 |  |
| CC(C)CCCN1C(=N)N([C@H](CC2CCCCC2)CN2CCC[C@H]2CN2C(=N)NC[C@H]2CC(C)C)C[C@H]1C(C)C |  | 51 | 1850 |  |  | Emax ([1]; filed as agonist): 50%; Emax [2]: 33% |
| CCC[C@@H]1CN([C@H](CC2CCCCC2)CN2CCC[C@H]2CN2C(=N)NC[C@H]2CC(C)C)C(=N)N1CCCC(C)C | 58 |  | 1800 | 2300 |  | EC50 (Melanocortin receptor 4 [6]): 6700 nM |
| CSCC[C@H](NC(=O)[C@H](CO)NC(=O)[C@H](Cc1ccc(O)cc1)NC(=O)[C@@H](N)CO)C(=O)N[C@@H](CCC(=O)O)C(=O)N[C@@H](Cc1c[nH]cn1)C(=O)N[C@@H](Cc1ccccc1)C(=O)N[C@@H](CCCN=C(N)N)C(=O)N[C@@H](Cc1c[nH]c2ccccc12)C(=O)NCC(=O)N[C@@H](CCCCN)C(=O)N1CCC[C@H]1C(=O)N[C@H](C(=O)O)C(C)C |  |  | 0.7 |  |  | EC50 (Melanocortin receptor 4 [6]): 1.6 nM |
| CC(C)CCCN1C(=N)N([C@H](CC2CCCCC2)CN2CCC[C@H]2CN2C(=N)NC[C@H]2CC(C)C)C[C@H]1[C@@H](C)O | 58 | 10 | 630 | 7300 |  |  |
| CCC[C@@H]1CN([C@H](Cc2ccccc2)CN2CCC[C@H]2CN2C(=N)NC[C@H]2CC(C)C)C(=N)N1CC1CCC(C(C)(C)C)CC1 (stereo not given in full) | 73 |  | 480 |  |  | Emax [1]: 38%; Emax [3]: 28% |
| CC(C)C[C@@H]1CNC(=N)N1C[C@@H]1CCCN1C[C@@H](Cc1ccccc1)N1C[C@@H]([C@@H](C)O)N(CC2CCC(C(C)(C)C)CC2)C1=N (stereo not given in full) |  |  | 530 |  | 310 | Emax ([1]; filed as agonist): 58% |
| CC(C)C[C@@H]1CNC(=N)N1C[C@@H]1CCCN1C[C@@H](Cc1ccccc1)N1C[C@@H](C(C)C)N(CC23CC4CC(CC(C4)C2)C3)C1=N | 67 |  | 440 | 15500 |  | EC50 (Melanocortin receptor 4 [6]): 8200 nM |
| CC(C)C[C@@H]1CNC(=N)N1C[C@@H]1CCCN1C[C@@H](CC1CCCCC1)N1C[C@@H](C(C)C)N(CC23CC4CC(CC(C4)C2)C3)C1=N | 70 | 50 | 500 | 570 |  |  |
| CC(C)[C@@H]1CNC(=N)N1C[C@@H]1CCCN1C[C@@H](Cc1ccccc1)N1C[C@@H]([C@@H](C)O)N(CC2CCC(C(C)(C)C)CC2)C1=N (stereo not given in full) |  |  | 490 | 600 | 420 | Kb (Melanocortin receptor 4 [5]): 316 nM |
| CC(C)C[C@@H]1CNC(=N)N1C[C@@H]1CCCN1C[C@@H](CC1CCCCC1)N1C[C@@H](C(C)C)N(CC2CCC(C(C)(C)C)CC2)C1=N (stereo not given in full) | 69 |  | 560 |  |  | Emax ([1]; filed as agonist): 54%; Kb (Melanocortin receptor 4 [5]): 3160 nM |
| CC(C)C[C@@H]1CNC(=N)N1C[C@@H]1CCCN1C[C@@H](CC1CCCCC1)N1C[C@@H]([C@@H](C)O)N(CC2CCC(C(C)(C)C)CC2)C1=N (stereo not given in full) |  | 45 | 140 | 300 | 210 | EC50 (Melanocortin receptor 4 [6]): 270 nM |
| O=C(N[C@@H](Cc1ccc(Cl)cc1)C(=O)N1CCC(Cn2cncn2)(C2CCCCC2)CC1)[C@H]1Cc2ccccc2CN1 |  |  |  |  |  | EC50 (Melanocortin receptor 4 [6]): 0.9 nM |
| CC(C)[C@@H]1CNC(=N)N1C[C@@H]1CCCN1C[C@@H](CC1CCCCC1)N1C[C@@H]([C@@H](C)O)N(CC23CC4CC(CC(C4)C2)C3)C1=N |  | 49 | 600 | 200 | 370 | Kb (Melanocortin receptor 4 [5]): 1580 nM |
| CCC[C@@H]1CN([C@H](CC2CCCCC2)CN2CCC[C@H]2CN2C(=N)NC[C@H]2C(C)C)C(=N)N1CCCC(C)C | 51 | 40 | 1040 |  |  | Emax ([1]; filed as agonist): 51% |
| CCC[C@@H]1CN([C@H](Cc2ccccc2)CN2CCC[C@H]2CN2C(=N)NC[C@H]2CC(C)C)C(=N)N1CC12CC3CC(CC(C3)C1)C2 | 74 |  | 610 | 7000 |  | EC50 (Melanocortin receptor 4 [6]): 1330 nM |
| CCC[C@@H]1CN([C@H](Cc2ccccc2)CN2CCC[C@H]2CN2C(=N)NC[C@H]2C(C)C)C(=N)N1CC1CCC(C(C)(C)C)CC1 (stereo not given in full) |  |  | 940 | 2300 | 6200 | Emax [3]: 27% |
| CC(C)C[C@@H]1CNC(=N)N1C[C@@H]1CCCN1C[C@@H](CC1CCCCC1)N1C[C@@H]([C@@H](C)O)N(CC23CC4CC(CC(C4)C2)C3)C1=N |  | 55 | 340 | 330 | 240 | EC50 (Melanocortin receptor 4 [6]): 650 nM |
| CCC[C@@H]1CN([C@H](CC2CCCCC2)CN2CCC[C@H]2CN2C(=N)NC[C@H]2C(C)C)C(=N)N1CC1CCC(C(C)(C)C)CC1 (stereo not given in full) |  | 50 | 540 |  | 350 | Emax ([1]; filed as agonist): 51%; Kb (Melanocortin receptor 4 [5]): 1580 nM |
| CC(C)[C@@H]1CNC(=N)N1C[C@@H]1CCCN1C[C@@H](CC1CCCCC1)N1C[C@@H](C(C)C)N(CC23CC4CC(CC(C4)C2)C3)C1=N |  | 40 | 580 | 300 | 3700 |  |
| CC(C)CCCN1C(=N)N([C@H](CC2CCCCC2)CN2CCC[C@H]2CN2C(=N)NC[C@H]2C(C)C)C[C@H]1[C@@H](C)O |  |  | 740 | 700 | 5200 |  |
| CC(C)C[C@@H]1CNC(=N)N1C[C@@H]1CCCN1C[C@@H](Cc1ccccc1)N1C[C@@H](C(C)C)N(CC2CCC(C(C)(C)C)CC2)C1=N (stereo not given in full) | 62 |  | 560 | 6800 |  |  |
| CC(C)CCCN1C(=N)N([C@H](CC2CCCCC2)CN2CCC[C@H]2CN2C(=N)NC[C@H]2C(C)C)C[C@H]1C(C)C | 51 | 51 | 1700 | 6100 |  |  |
| CCC[C@@H]1CN([C@H](CC2CCCCC2)CN2CCC[C@H]2CN2C(=N)NC[C@H]2CC(C)C)C(=N)N1CC1CCC(C(C)(C)C)CC1 (stereo not given in full) | 75 | 65 | 530 | 500 |  |  |
